RAD54 branch: inhibitors of human RAD54 branch migration, primary screen, biochemical, fluorescence, single point. DNA repair and recombination protein RAD54-like (Homo sapiens), Q92698. RAD54 Holliday junction branch migration, FAM/BHQ fluorescence. inhibition, % at 10.4 µM. 360,000 tested, 0.14% active;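 active = mean normalized replicate activity at least 40 and at least half of replicates scoring 40 or more; inconclusive = only one of the two criteria met; inactive = mean below 40 and under half of replicates reaching 40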;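 note: inhibitors cause a drop in the FAM fluorescence signal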
dFosB act-1: activators of delta FosB homodimer, primary screen, biochemical, fluorescence polarization, TAMRA-CDK5 oligo, single point. purified delta FosB; percent of positive-control signal above neutral wells. activation, % at 25 µM. Protein FosB (Mus musculus), P13346. 340,000 tested, 0.99% active. AID 493131, 2011;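 active = mean activation above about 17%, with every replicate also reaching it, limit read from the data, passing the limit was not always enough; inconclusive = only one of the two conditions met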
Target sequence (P13346 whole entry, looked up): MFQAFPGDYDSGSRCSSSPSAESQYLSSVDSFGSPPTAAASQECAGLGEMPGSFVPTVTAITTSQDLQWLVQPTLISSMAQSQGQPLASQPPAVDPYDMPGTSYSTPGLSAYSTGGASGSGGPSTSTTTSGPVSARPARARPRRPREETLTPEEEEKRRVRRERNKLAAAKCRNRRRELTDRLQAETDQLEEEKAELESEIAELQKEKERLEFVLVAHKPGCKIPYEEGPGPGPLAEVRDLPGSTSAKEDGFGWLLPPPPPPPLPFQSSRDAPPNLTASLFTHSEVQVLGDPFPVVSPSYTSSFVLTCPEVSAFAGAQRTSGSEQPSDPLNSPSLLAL
SR-BI HDL uptake: inhibitors of SR-BI mediated HDL lipid uptake, primary screen, ldlA[mSR-BI] cells, fluorescence, single point; 320,000 tested, 0.96% active; inhibition, % at 12.5 µM; ldlA[mSR-BI] CHO cells, DiI-HDL uptake fluorescence, 3 h;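 active = mean replicate inhibition of at least 70% and a set share of replicates each scoring 70 or more; inconclusive = meets just one of the two criteria; inactive = fails both criteria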
SR-BI DiI-HDL act: activators of SR-BI mediated DiI-HDL uptake, primary screen, ldlA[mSR-BI] CHO cells, DiI fluorescence. 3 h; 100 = double the neutral-control signal. activation, % at 12.5 µM. 320,000 tested, 0.096% active. AID 504775, 2011;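 active = mean replicate activation of at least 60% and every replicate at or above 60%; inconclusive = mean or all-replicate condition met, but not both; inactive = mean below 60% and not all replicates reaching 60%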
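Material: SR-BI-overexpressing, LDLR-lacking CHO cells; schedule: compound exposure 3 h, 37 °C; reagent: DiI-labelled HDL at 10 µg/mL final; technique: bottom-read fluorescence, 550/595 nm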
S100A4 MyoIIA: inhibitors of S100A4-myosin IIA peptide binding, primary screen, biochemical, fluorescence polarization, TAMRA-MyoIIA peptide. Protein S100-A4 (Homo sapiens), P26447. inhibition, % at 10.7 µM. 360,000 tested, 0.14% active;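 active = mean inhibition of at least 70% across replicates, with every replicate also reaching that level; inconclusive = mean inhibition reaches 70% but some replicates fall short; inactive = mean inhibition below 70%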
Target sequence (P26447 whole entry, looked up): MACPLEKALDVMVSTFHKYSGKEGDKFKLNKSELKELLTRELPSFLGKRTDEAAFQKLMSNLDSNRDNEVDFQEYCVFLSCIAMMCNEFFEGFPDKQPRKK
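Compound dosing: one dose per compound; test system: human S100A4 monomer with TAMRA-labelled myosin IIA peptide; probe or stimulus: TAMRA-labelled myosin IIA heavy-chain peptide probe, 5 nM; medium: HEPES buffer with Ca2+, pH 7.2; schedule: 5 min incubation before reading; benchmarks: neutral control DMSO, positive control TFP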
PvdQ inh: P. aeruginosa PvdQ acylase inhibitors, primary screen, biochemical, fluorescence, plate reader and imaging, single point; AID 488965, 2010; 340,000 tested, 0.063% active; PvdQ acylase [Pseudomonas aeruginosa LESB58]; purified PvdQ acylase; inhibition, % at 10 µM; in the data active = inhibition above about 30%, passing the limit was not always enough; inconclusive = no clear call, values can overlap the other calls
DiI quencher: counter-screen for SR-BI lipid transfer inhibitors: DiI fluorescence quenchers; 470 tested, 20% active; shares compounds with SR-BI HDL uptake; AC50, µM (doses to about 35 µM); cell-free DiI-HDL fluorescence quenching, 30 min; AID 540326;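 active = quenching, a falling signal, with AC50 below a set limit tied to the top valid dose, actives reach about 32 µM in these data; inconclusive = no clear call, values can overlap the other calls; inactive = rising signal, and the rest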
dFosB act-2: activators of mouse delta FosB DNA binding, confirmation, biochemical, fluorescence polarization, TAMRA-CDK5 oligo, cherry-picked samples | activation, % at 24.9 µM | AID 588690, 2011 | purified delta FosB; normalised: neutral wells 0, positive control 100 | 2,400 tested, under 10 active | shares compounds with dFosB act-1;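 active = highest replicate activation at or above 34% and every replicate reaching that threshold; inconclusive = meets only one of the two criteria; inactive = meets neither criterion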;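 note: higher polarization means more probe DNA bound by delta FosB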
Of the large screens only hits and unclear results are named; the others gave an inactive call (follow-up assays come after a bar, where shown). Most compounds without a hit are left out; they make up all but 1.6% or so of the library.

COC(=O)c1ccc(CN2CC(=O)N3[C@H](CO)[C@H](c4ccc(-c5cccnc5)cc4)[C@H]3C2)cc1	none (no result: RAD54 branch, dFosB act-1, SR-BI HDL uptake, SR-BI DiI-HDL act, PvdQ inh)
CC(C)NC(=O)Nc1cccc2c1O[C@@H](CN(C)Cc1ccc(C(F)(F)F)cc1)[C@H](C)CN([C@@H](C)CO)C2=O	none (no result: RAD54 branch, dFosB act-1, SR-BI HDL uptake, SR-BI DiI-HDL act, PvdQ inh)
N#Cc1ccccc1S(=O)(=O)N1CCN(C(=O)C2CC(=O)N(c3ccc4c(c3)OCCO4)C2)CC1 (stereo unspecified)	none | DiI quencher inactive
Cc1ccccc1NC(=O)N(CCc1nc2ccccc2[nH]1)Cc1ccccc1	SR-BI HDL uptake 96 (no result: S100A4 MyoIIA) | DiI quencher inactive
CCOC(=O)N1CCN(CC(O)COC2CC(C)CCC2C(C)C)CC1 (stereo unspecified)	SR-BI HDL uptake 78 (no result: RAD54 branch, S100A4 MyoIIA) | DiI quencher inactive
CCOc1cc(/C=C2/NC(=O)N(CC(=O)Nc3cccc(C)c3)C2=O)ccc1OC	none
C/C=C/COC(=O)c1[nH]c2c(c1C)C(=O)CC(c1ccco1)C2 (stereo unspecified)	SR-BI HDL uptake 78 | DiI quencher inactive
C[C@@H]1CN([C@@H](C)CO)C(=O)c2ccccc2-c2ccccc2CO[C@@H]1CN(C)S(C)(=O)=O	none (no result: dFosB act-1, SR-BI HDL uptake, SR-BI DiI-HDL act, PvdQ inh)
CCC(=O)N(C)C[C@@H]1Oc2cc(C#CC3CC3)ccc2S(=O)(=O)N([C@H](C)CO)C[C@@H]1C	none (no result: dFosB act-1, SR-BI HDL uptake, SR-BI DiI-HDL act, PvdQ inh)
Cc1ccc(C(=O)Nc2nc(C)c(C(=O)N(C)C)s2)o1	none
Cc1cc(C)n(CC(=O)NC2CCCc3c2cnn3-c2ccc(C)c(C)c2)n1 (stereo unspecified)	SR-BI HDL uptake inconclusive | DiI quencher inactive
O=C(Nc1ccc(F)cc1)c1ccc(NC(=O)C2CCCO2)cc1 (stereo unspecified)	none (no result: S100A4 MyoIIA)
COc1ccc(C2C(C#N)=C(N)N(c3ccccc3C#N)C3=C2C(=O)CCC3)cc1CN1CCCC1 (stereo unspecified)	none (no result: RAD54 branch) | DiI quencher inactive
COCCCn1c(SCC(=O)c2c(N)n(C3CC3)c(=O)[nH]c2=O)nnc1-c1ccccc1Cl	none (no result: dFosB act-1, SR-BI HDL uptake, SR-BI DiI-HDL act, PvdQ inh)
CC[C@@H](C)[C@H](NC(=O)Cc1c(C)c2cc3c(C)c(C)oc3c(C)c2oc1=O)C(=O)O	SR-BI HDL uptake 95 | DiI quencher inactive
Cc1ccc(S(=O)(=O)NCc2ccc(C(=O)NCCc3ccc(S(N)(=O)=O)cc3)cc2)cc1	SR-BI HDL uptake 92 | DiI quencher inactive
Cc1cccc(NC(=O)C2(C)CC3c4ccccc4C2c2ccccc23)c1C (stereo unspecified)	none (no result: RAD54 branch, S100A4 MyoIIA) | DiI quencher inactive
O=C(O)c1cc(N2C(=O)C=CC2=O)cc(N2C(=O)C=CC2=O)c1	none | DiI quencher inactive
COc1ccc(OC)c(CCNC(=O)Cc2ccc(NC3=NC4CS(=O)(=O)CC4S3)cc2)c1 (stereo unspecified)	none
CN(C)C(=O)[C@H]1[C@H](CO)[C@H]2Cn3c(ccc(-c4ccccc4F)c3=O)[C@@H]1N2C	none (no result: dFosB act-1, SR-BI HDL uptake, SR-BI DiI-HDL act, PvdQ inh)
O=C(O)CC(C(=O)Nc1cccc(C(F)(F)F)c1)C1CCCO1 (stereo unspecified)	none (no result: S100A4 MyoIIA) | DiI quencher inactive
COc1ccc(-c2cc(-c3cccs3)nc3sc(C#N)c(N)c23)cc1	SR-BI HDL uptake inconclusive (no result: RAD54 branch)
Cc1ccccc1S(=O)(=O)N1CC[C@@H]2[C@H]1c1cc(C#Cc3ccccc3)ccc1N[C@@H]2CO	none (no result: dFosB act-1, SR-BI HDL uptake, SR-BI DiI-HDL act, PvdQ inh)
CCc1cc(=O)oc2c3c(cc(OCC(=O)NCc4ccco4)c12)OC(C)(C)CC3	SR-BI HDL uptake inconclusive (no result: S100A4 MyoIIA) | DiI quencher inactive
Cc1cc(C)c2c(c1)NC(c1cc3c(cc1Br)OCO3)C1CC=CC21 (stereo unspecified)	SR-BI HDL uptake inconclusive (no result: S100A4 MyoIIA) | DiI quencher inactive
CO[C@H]1CN(C)C(=O)c2cc(NC(=O)C3CC3)ccc2OC[C@H](C)N(C(C)=O)C[C@H]1C	none (no result: dFosB act-1, SR-BI HDL uptake, SR-BI DiI-HDL act, PvdQ inh)
Cc1ccc(C)c(NC(=O)C2(C)CC3c4ccccc4C2c2ccccc23)c1 (stereo unspecified)	none (no result: SR-BI HDL uptake, SR-BI DiI-HDL act, S100A4 MyoIIA)
COc1ccc(OC)c(CCNC(=O)c2ccc(NC3=NC4CS(=O)(=O)CC4S3)cc2)c1 (stereo unspecified)	SR-BI HDL uptake 83 | DiI quencher inactive
Cc1ccccc1-c1cc(C(=O)NCc2cccc(Br)c2)nn1CC1CC(c2cccc([N+](=O)[O-])c2)=NO1 (stereo unspecified)	none | DiI quencher inactive
Cc1c(C(=O)OCC2CCCO2)[nH]c2c1C(=O)CC(c1ccco1)C2 (stereo unspecified)	none (no result: S100A4 MyoIIA) | DiI quencher inactive
COCC(=O)N1[C@H](CO)[C@@H](c2ccc(-c3cccc(F)c3)cc2)[C@@H]1C#N	none (no result: dFosB act-1, SR-BI HDL uptake, SR-BI DiI-HDL act, PvdQ inh)
CC(=O)c1ccc(-c2ccc(C(=O)Nc3nc(C)c(C(C)=O)s3)o2)cc1	none | DiI quencher inactive
CC(=O)N1[C@H](C(=O)Nc2ccccc2)[C@@H](CO)[C@@H]2Cn3c(ccc(C4=CCCC4)c3=O)[C@@H]21	none (no result: dFosB act-1, SR-BI HDL uptake, SR-BI DiI-HDL act, PvdQ inh)
N#Cc1sc2nc(C3CC3)cc(-c3ccc(Cl)cc3)c2c1N	SR-BI HDL uptake inconclusive (no result: S100A4 MyoIIA) | DiI quencher inactive
Cc1cc(=O)oc2cc(OCC(=O)N3CCN(C(=O)C4COc5ccccc5O4)CC3)c(Cl)cc12 (stereo unspecified)	SR-BI HDL uptake 80 | DiI quencher inactive
CN1CCC2CC1c1cc(-c3ccc(C(F)(F)F)cc3)ccc12 (stereo unspecified)	none | DiI quencher inactive
COc1ccc(CN(C)C[C@H]2Oc3ccc(NC(=O)Nc4ccc(C(F)(F)F)cc4)cc3CC(=O)N([C@H](C)CO)C[C@H]2C)cc1	none (no result: dFosB act-1, SR-BI HDL uptake, SR-BI DiI-HDL act, PvdQ inh)
CCCC(=O)Nc1ccc(Cl)c(NC(=O)c2cccc(OC)c2)c1	SR-BI HDL uptake 78 (no result: RAD54 branch, S100A4 MyoIIA) | DiI quencher inactive
CC(=O)n1cc(/C=N/NC(=O)c2cccc(O)c2)c2ccccc21	dFosB act-1 27.4 (no result: SR-BI HDL uptake, SR-BI DiI-HDL act) | dFosB act-2 inactive
CC[C@@H](C)[C@@H]1CN([C@@H](C)CN2CCC[C@H]2CN2C(N)=NC[C@@H]2Cc2ccccc2)C(=N)N1CCc1ccc(Cl)c(Cl)c1	dFosB act-1 23 (no result: S100A4 MyoIIA) | dFosB act-2 inactive
O=C(Nc1cccc(-c2cn3c(n2)SCC3)c1)c1ccc2ccccc2n1	SR-BI HDL uptake 76 | DiI quencher inactive

Screening results from PubChem BioAssay.
